According to ChEMBL document CHEMBL3745705, “Discovery of Oral VEGFR-2 Inhibitors with Prolonged Ocular Retention That Are Efficacious in Models of Wet Age-Related Macular Degeneration” (J Med Chem, 2015):
pIC50: −log10 of the molar value. ≈ marks a conversion by molar mass, not a printed value. Blank lines part the entries; values can stand above or below the compound they belong to.

Legend:
[1] = Aqueous solubility of the compound at pH 6.8; conditions: aqueous medium
Mus musculus [2] = species on record: Mus musculus; assay: animal or person; conditions: C57BL/6, po, read-out: INH
[3] = target: Voltage-gated inwardly rectifying potassium channel KCNH2 (Homo sapiens, UniProt Q12809); assay: Inhibition of human ERG channel by automated Q-patch assay
Mus musculus [4] = assay: Antiangiogenic activity in po dosed C57BL/6 mouse laser-induced choroidal neovascularization assessed as inhibition of neovascular lesion formation administered qd for 6 days measured on day 7 by microscopic analysis; type: functional; conditions: C57BL/6, po
Rattus norvegicus [5] = assay: Antiangiogenic activity in po dosed Brown Norway rat laser-induced choroidal neovascularization model assessed as inhibition of neovascular lesion formation administered qd for 14 days by microscopic analysis; type: functional; conditions: 336 h
Method in brief: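 Male Brown Norway rats, about 12 weeks old, dosed by oral gavage starting about 1 h before laser. Lesions were made under ketamine/xylazine i.p. (40–80 / 5–10 mg/kg) with 532 nm laser pulses (30 ms, 190 mW, 200 µm spot), about 4 lesions per eye and 10 rats per group. Vessels were labelled with i.v. 2,000 kD FITC dextran, eyes fixed in 4% paraformaldehyde, and CNV area measured blinded.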

Plasma [6] = assay: Dose normalized AUC (0 to 24 hrs) in Brown Norway rat plasma at 2 mg/kg, po; type: ADME, organism-based; conditions: in vivo
[7] = Dose normalized AUC (0 to 24 hrs) in Brown Norway rat retina at 2 mg/kg, po; type: ADME, organism-based; conditions: in vivo
[8] = Dose normalized AUC (0 to 24 hrs) in Brown Norway rat posteior eye cup at 2 mg/kg, po; type: ADME, organism-based; conditions: in vivo
Plasma [9] = assay: Dose normalized Cmax in Brown Norway rat plasma at 2 mg/kg, po; type: ADME, organism-based; conditions: in vivo
Method in brief: (§1)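 Single oral dose to three-month-old Brown Norway rats as a suspension in 0.5% MC/0.1% tween 80, WFI. Retina, posterior eye cup (RPE/choroid/sclera) and plasma collected from 2 rats per time point up to 144 h. Tissues homogenized, plasma proteins precipitated, drug quantified by LC-MS/MS.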

[10] = Dose normalized Cmax in Brown Norway rat retina at 2 mg/kg, po; type: ADME, organism-based; conditions: in vivo; method in brief: as §1
[11] = Dose normalized Cmax in Brown Norway rat posteior eye cup at 2 mg/kg, po; type: ADME, organism-based; conditions: in vivo; method in brief: as §1
Plasma [12] = assay: Dose normalized plasma concentration in Brown Norway rat plasma at 2 mg/kg, po measured at 24 hrs by LC-MS/MS analysis; type: ADME, organism-based; conditions: in vivo; method in brief: as §1
[13] = Dose normalized drug uptake in Brown Norway rat retina at 2 mg/kg, po by LC-MS/MS analysis; type: ADME, organism-based; conditions: in vivo; method in brief: as §1
Rattus norvegicus [14] = assay: AUC (0 to 8 hrs) in Brown Norway rat at 3 mg/kg, po by LC-MS/MS analysis; type: ADME, organism-based; set-up: dose 3 mg/kg, time < 8 hr, route oral; conditions: in vivo
[15] = Volume of distribution at steady state in Brown Norway rat at 3 mg/kg, po or 1 mg/kg, iv by LC-MS/MS analysis; type: ADME, organism-based; conditions: in vivo, read-out: Vdss
[16] = Half life in Brown Norway rat at 3 mg/kg, po or 1 mg/kg, iv by LC-MS/MS analysis; type: ADME, organism-based; conditions: in vivo
[17] = Cmax in Brown Norway rat at 3 mg/kg, po or 1 mg/kg, iv by LC-MS/MS analysis; type: ADME, organism-based; conditions: in vivo
Rattus norvegicus [18] = assay: Oral bioavailability in Brown Norway rat at 3 mg/kg by LC-MS/MS analysis; type: ADME, organism-based; conditions: in vivo
[19] = Drug uptake in Brown Norway rat posteior eye cup at 2 mg/kg, po; type: ADME, organism-based; conditions: in vivo; method in brief: as §1
Plasma [20] = assay: Dose normalized AUC (0 to 24 hrs) in Brown Norway rat plasma at 6 mg/kg, po; type: ADME, organism-based; conditions: in vivo
[21] = Dose normalized AUC (0 to 24 hrs) in Brown Norway rat retina at 6 mg/kg, po; type: ADME, organism-based; conditions: in vivo
[22] = Dose normalized AUC (0 to 24 hrs) in Brown Norway rat posteior eye cup at 6 mg/kg, po; type: ADME, organism-based; conditions: in vivo
Plasma [23] = assay: Dose normalized Cmax in Brown Norway rat plasma at 6 mg/kg, po; type: ADME, organism-based; conditions: in vivo
[24] = Dose normalized Cmax in Brown Norway rat retina at 6 mg/kg, po; type: ADME, organism-based; conditions: in vivo
[25] = Dose normalized Cmax in Brown Norway rat posteior eye cup at 6 mg/kg, po; type: ADME, organism-based; conditions: in vivo
Plasma [26] = assay: Dose normalized plasma concentration in Brown Norway rat plasma at 6 mg/kg, po measured at 24 hrs by LC-MS/MS analysis; type: ADME, organism-based; conditions: in vivo
[27] = Dose normalized drug uptake in Brown Norway rat retina at 6 mg/kg, po by LC-MS/MS analysis; type: ADME, organism-based; conditions: in vivo
Rattus norvegicus [28] = assay: AUC (0 to 8 hrs) in Brown Norway rat at 10 mg/kg, po by LC-MS/MS analysis; type: ADME, organism-based; set-up: dose 10 mg/kg, time < 8 hr, route oral; conditions: in vivo
[29] = Volume of distribution at steady state in Brown Norway rat at 10 mg/kg, po or 1 mg/kg, iv by LC-MS/MS analysis; type: ADME, organism-based; conditions: in vivo, read-out: Vdss
Method in brief: (§2)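 Brown Norway rats dosed i.v. at 1 mg/kg (n = 2; NMP/PG/cremophorEL/PBS or NMP/PEG 300/WFI vehicle) or p.o. at 3 or 10 mg/kg (n = 3; 0.5% MC/0.1% tween 80, WFI). Clearance, Vdss, t1/2, Cmax, AUC 0-8h and oral bioavailability calculated from plasma levels.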

[30] = Half life in Brown Norway rat at 10 mg/kg, po or 1 mg/kg, iv by LC-MS/MS analysis; type: ADME, organism-based; conditions: in vivo; method in brief: as §2
[31] = Cmax in Brown Norway rat at 10 mg/kg, po or 1 mg/kg, iv by LC-MS/MS analysis; type: ADME, organism-based; conditions: in vivo; method in brief: as §2
Rattus norvegicus [32] = assay: Oral bioavailability in Brown Norway rat at 10 mg/kg by LC-MS/MS analysis; type: ADME, organism-based; conditions: in vivo; method in brief: as §2
[33] = Dose normalized drug uptake in Brown Norway rat posteior eye cup at 6 mg/kg, po; type: ADME, organism-based; conditions: in vivo

Chain of Voltage-gated inwardly rectifying potassium channel KCNH2 (Q12809 whole entry): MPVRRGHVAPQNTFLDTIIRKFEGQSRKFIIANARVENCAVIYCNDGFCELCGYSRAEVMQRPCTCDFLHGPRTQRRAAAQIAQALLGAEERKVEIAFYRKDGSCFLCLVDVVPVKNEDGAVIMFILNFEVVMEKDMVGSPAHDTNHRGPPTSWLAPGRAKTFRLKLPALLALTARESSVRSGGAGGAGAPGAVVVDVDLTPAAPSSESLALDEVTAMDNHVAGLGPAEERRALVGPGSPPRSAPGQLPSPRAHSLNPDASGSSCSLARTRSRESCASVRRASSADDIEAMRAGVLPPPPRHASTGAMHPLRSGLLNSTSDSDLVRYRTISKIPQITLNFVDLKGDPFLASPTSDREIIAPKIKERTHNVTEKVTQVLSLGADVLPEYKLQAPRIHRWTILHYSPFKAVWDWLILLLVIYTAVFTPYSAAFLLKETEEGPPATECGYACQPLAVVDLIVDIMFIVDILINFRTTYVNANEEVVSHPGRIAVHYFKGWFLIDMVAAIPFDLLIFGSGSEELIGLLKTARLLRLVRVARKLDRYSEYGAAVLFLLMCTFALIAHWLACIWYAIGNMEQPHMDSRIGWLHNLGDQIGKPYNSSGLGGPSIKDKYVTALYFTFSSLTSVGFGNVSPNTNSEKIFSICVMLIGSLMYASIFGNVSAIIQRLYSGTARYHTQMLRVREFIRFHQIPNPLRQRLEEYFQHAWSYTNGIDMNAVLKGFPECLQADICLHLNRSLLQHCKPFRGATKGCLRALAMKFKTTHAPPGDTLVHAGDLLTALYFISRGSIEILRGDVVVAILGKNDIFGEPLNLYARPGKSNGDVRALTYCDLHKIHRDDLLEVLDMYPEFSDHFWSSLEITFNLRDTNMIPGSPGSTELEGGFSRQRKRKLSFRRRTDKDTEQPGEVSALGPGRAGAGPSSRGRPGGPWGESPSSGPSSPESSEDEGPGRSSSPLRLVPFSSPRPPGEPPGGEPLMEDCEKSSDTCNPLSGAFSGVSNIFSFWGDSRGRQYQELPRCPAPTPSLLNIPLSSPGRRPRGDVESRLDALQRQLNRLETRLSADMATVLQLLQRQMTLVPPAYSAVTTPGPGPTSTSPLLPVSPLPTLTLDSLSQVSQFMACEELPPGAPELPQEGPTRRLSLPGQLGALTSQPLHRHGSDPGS

SMILES: CC(C)c1cc(NC(=O)n2ccc3cc(Oc4ncnc5c4CCNC5)ccc32)n[nH]1
solubility [1]: 833 µM (≈ 348 µg/mL) | inhibition in vivo at 10 mg/kg (Mus musculus [2]): 0%

SMILES: CC(=O)N1CCc2c(ncnc2Oc2ccc3c(ccn3C(=O)Nc3cccc(C(F)(F)F)c3)c2)C1
inhibition in vivo at 10 mg/kg (Mus musculus [2]): 0%

SMILES: C[C@@H]1NCc2ncnc(Oc3ccc4c(ccn4C(=O)Nc4cc(C(C)(C)C)on4)c3)c21
inhibition in vivo at 10 mg/kg (Mus musculus [2]): 33%

SMILES: CNCc1cc(Oc2ccc3c(ccn3C(=O)Nc3ccc(F)c(C(F)(F)F)c3)c2)ncn1
inhibition in vivo at 10 mg/kg (Mus musculus [2]): 92%

SMILES: C[C@@H]1Cc2c(ncnc2Oc2ccc3c(ccn3C(=O)Nc3cc(C4(C)CC4)[nH]n3)c2)CN1
inhibition in vivo at 10 mg/kg (Mus musculus [2]): 48%

SMILES: O=C(Nc1cccc(C(F)(F)F)c1)n1ccc2cc(Oc3ncnc4c3CNCC4)ccc21
inhibition in vivo at 10 mg/kg (Mus musculus [2]): 0%

SMILES: CC1(c2cc(NC(=O)n3ccc4cc(Oc5ncnc6c5CNC6)ccc43)no2)CC1
inhibition in vivo at 10 mg/kg (Mus musculus [2]): 90%

SMILES: CC1(c2cc(NC(=O)n3ccc4cc(Oc5ncnc6c5CCNC6)ccc43)n[nH]2)CC1
solubility [1]: 252 µM (≈ 108 µg/mL) | ED50 (Mus musculus [4]): 7.8 mg/kg | ED90 (Mus musculus [4]): 25.3 mg/kg | ED50 (Rattus norvegicus [5]): 2.7 mg/kg | ED90 (Rattus norvegicus [5]): 13.6 mg/kg | AUC/dose (Plasma [20]): 166 nM·h/mg/kg | AUC/dose [21]: 310 nM·h/mg/kg | AUC/dose [22]: 2386 nM·h/mg/kg | Cmax/dose (Plasma [23]): 33 nM/mg/kg | Cmax/dose [24]: 15 nM/mg/kg | Cmax/dose [25]: 110 nM/mg/kg | Cp/dose (Plasma [26]): 0.7 nM/mg/kg | Druguptake/dose [27]: 13 nM/mg/kg | AUC (Rattus norvegicus [28]): 1.12 µM·h | Vd [29]: 22 L/kg | half-life [30]: 2.7 h | Cmax [31]: 0.505 µM | F (Rattus norvegicus [32]): 51% | Druguptake/dose [33]: 102 nM/mg/kg | inhibition in vivo at 10 mg/kg (Mus musculus [2]): 64%

SMILES: O=C(Nc1cccc(C(F)(F)F)c1)n1ccc2cc(Oc3cc(CO)ncn3)ccc21
inhibition in vivo at 10 mg/kg (Mus musculus [2]): 45%

The next lines start with results.

solubility [1]: 20 µM (≈ 8.37 µg/mL)
SMILES: CC(C)(C)c1cc(NC(=O)n2ccc3cc(Oc4ncnc5c4CNC5)ccc32)no1
inhibition in vivo at 10 mg/kg (Mus musculus [2]): 83%

solubility [1]: < 5 µM
SMILES: CCN1CCc2c(ncnc2Oc2ccc3c(ccn3C(=O)Nc3cccc(C(F)(F)F)c3)c2)C1
inhibition in vivo at 10 mg/kg (Mus musculus [2]): 81%

solubility [1]: 110 µM (≈ 44.3 µg/mL) | AUC/dose (Plasma [6]): 15014 nM·h/mg/kg | AUC/dose [7]: 2692 nM·h/mg/kg | AUC/dose [8]: 92954 nM·h/mg/kg | Cmax/dose (Plasma [9]): 3225 nM/mg/kg | Cmax/dose [10]: 337 nM/mg/kg | Cmax/dose [11]: 5293 nM/mg/kg | Cp/dose (Plasma [12]): 6 nM/mg/kg | Druguptake/dose [13]: 65 nM/mg/kg | AUC (Rattus norvegicus [14]): 29.4 µM·h | Vd [15]: 0.5 L/kg | half-life [16]: 1.2 h | Cmax [17]: 11 µM | F (Rattus norvegicus [18]): 100% | Druguptake/dose [19]: 3344 nM/mg/kg
SMILES: O=C(Nc1cc(C2CC2)on1)n1ccc2cc(Oc3ncnc4c3CNC4)ccc21
pIC50 [3]: < 4.52 | ED50 (Mus musculus [4]): 1.8 mg/kg | ED90 (Mus musculus [4]): 4.8 mg/kg | ED50 (Rattus norvegicus [5]): 0.7 mg/kg | ED90 (Rattus norvegicus [5]): 2.7 mg/kg | inhibition in vivo at 10 mg/kg (Mus musculus [2]): 98%

solubility [1]: 167 µM (≈ 72.2 µg/mL)
SMILES: CC(C)(C)c1cc(NC(=O)n2ccc3cc(Oc4ncnc5c4CCNC5)ccc32)no1
pIC50 [3]: 5.15 | inhibition in vivo at 10 mg/kg (Mus musculus [2]): 83%

solubility [1]: < 5 µM
SMILES: Nc1cc(Oc2ccc3c(ccn3C(=O)Nc3cccc(C(F)(F)F)c3)c2)ncn1
inhibition in vivo at 10 mg/kg (Mus musculus [2]): 44%
